In ChEMBL document CHEMBL1157858, “Synthesis and antituberculosis activity of some N-pyridyl-N'-thiazolylhydrazine derivatives” (Eur J Med Chem, 2010):
Converted amounts (≈) assume the structure as drawn.

Key:
[1] = test system: Mycobacterium tuberculosis; assay: Antitubercular activity against Mycobacterium tuberculosis H37Rv by Alamar blue assay; assay type: functional, organism-based
Outline: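 M. tuberculosis H37Rv (ATCC 27294) grown in BACTEC 12B medium and tested by Microplate Alamar Blue Assay. Ten 2-fold dilutions, typically from 100 to 0.19. IC90 is the concentration giving a 90% drop in fluorescence relative to controls.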

[2] = Selectivity index, ratio of CC50 for african green monkey Vero cells to IC90 for Mycobacterium tuberculosis H37Rv; assay type: toxicity, cell-based; details: read-out: Selectivity Index
Outline: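 Vero cells run in parallel with the TB dose-response assay. Viability is read after 72 h exposure by CellTiter-Glo luminescence, which quantifies cellular ATP. CC50 is fitted from the dose-response curve. IC90 for H37Rv comes from the MABA fluorescence readout, as a 90% reduction relative to controls.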

[3] = Cytotoxicity against african green monkey Vero cells after 72 hrs by cell titer-glo assay; assay type: cell-based; details: chlorocebus sabaeus
Outline: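 Vero cells, run alongside the TB dose-response assay; compound exposure 72 h, then viability read by ATP-based luminescence (CellTiter-Glo). CC50 taken from the dose–response curve by curve fitting.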

COc1ccc(O)c(-c2csc(N/N=C(\C)c3ccncc3)n2)c1
IC50 [1]: > 100 µg/mL | IC90 [1]: > 100 µg/mL

C/C(=N\Nc1nc(-c2cccs2)cs1)c1ccccn1
IC50 [1]: 48.4 µg/mL (≈ 161 µM) | IC90 [1]: 55.2 µg/mL (≈ 184 µM)

C/C(=N\Nc1nc(-c2cccs2)cs1)c1cccnc1
IC50 [1]: 92.2 µg/mL (≈ 307 µM) | IC90 [1]: > 100 µg/mL

C/C(=N\Nc1nc(-c2cccs2)cs1)c1ccncc1
IC50 [1]: > 100 µg/mL | IC90 [1]: > 100 µg/mL

COc1ccc(O)c(-c2csc(N/N=C(\C)c3ccccn3)n2)c1
selectivity ratio [2]: > 5.89 | CC50 at 72 h [3]: > 40 µg/mL | IC50 [1]: 6.22 µg/mL (≈ 18.3 µM) | IC90 [1]: 6.78 µg/mL (≈ 19.9 µM)

COc1ccc(O)c(-c2csc(N/N=C(\C)c3cccnc3)n2)c1
IC50 [1]: > 100 µg/mL | IC90 [1]: > 100 µg/mL
